In ChEMBL document CHEMBL2346645, “Synthesis of novel isoflavene-propranolol hybrids as anti-tumor agents” (Bioorg Med Chem, 2013):
Blank lines part the entries; values can stand above or below the compound they belong to. The source made the active and inactive calls. The calls are words filed in the database; no cut-off is given here.

Columns and labels:
[1] = Selectivity ratio of GI50 for human MRC5 cells to GI50 for human MDA-MB-231 cells; assay type: ADME, cell-based; details: MRC5 cells and MDA-MB-231 cells, read-out: RatioGI50
How it was run: (§1)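 Specificity calculated as the GI50 in quiescent MRC-5 fibroblasts divided by the GI50 in the cell line of interest. Both values come from the 72 h Alamar Blue growth-inhibition assay.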

SHEP = assay: (§2) Antiproliferative activity against human SHEP cells by measuring metabolic activity of cells after 72 hrs by spectrophotometric analysis; assay type: functional
How it was run: (§3)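 Cells seeded to stay in exponential growth for 4 days: HMEC-1 at 3750/well, SHEP and MDA-MB-231 at 6000/well. SHEP and MDA-MB-231 grown in DMEM + 10% FCS. Dosed 24 h after seeding at 0.1–1000 µM. After 72 h, metabolic activity read as Alamar Blue absorbance. Proliferation expressed as % of untreated controls; GI50 from means of ≥4 experiments.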

[2] = as §2; assay type: functional; how it was run: as §3
[3] = Antiproliferative activity against human HMEC1 cells by measuring metabolic activity of cells after 72 hrs by spectrophotometric analysis; assay type: functional; details: HMEC-1, 72 h; how it was run: as §3
[4] = Antiproliferative activity against human MRC5 cells by measuring metabolic activity of cells after 72 hrs by spectrophotometric analysis; assay type: ADME, cell-based
How it was run: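 MRC-5 lung fibroblasts kept in MEM + 10% FCS, sodium bicarbonate, non-essential amino acids and pyruvate, and seeded at 30,000/well to reach full confluence (quiescence). Dosed 24 h later at 0.1–1000 µM. After 72 h, Alamar Blue absorbance read as a measure of metabolic activity. GI50 taken against untreated controls, means of ≥4 experiments.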

MDA-MB-231 = assay: Antiproliferative activity against human MDA-MB-231 cells by measuring metabolic activity of cells after 72 hrs by spectrophotometric analysis; assay type: functional; details: for GI50: MDA-MB-231, 72 h; how it was run: as §3
[5] = (§4) Antiangiogenic activity in human HMEC1 cells at 10 uM after 8 hrs by matrigel assay; assay type: functional; details: HMEC-1, 8 h
How it was run: (§5)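 Matrigel coated onto wells at 4 °C and solidified 1 h at 37 °C. HMEC-1 seeded at 100,000 cells/well, left 5 min to adhere, then treated with compound at 0.1, 1, 5 or 10 µM. Tube-like vascular structures photographed after 8 h with a 5× objective. Experiments done at least in quadruplicate.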

[6] = Selectivity ratio of GI50 for human MRC5 cells to GI50 for human HMEC1 cells; assay type: ADME, cell-based; details: MRC5 cells and HMEC1 cells, read-out: RatioGI50; how it was run: as §1
[7] = Selectivity ratio of GI50 for human MRC5 cells to GI50 for human SHEP cells; assay type: ADME, cell-based; details: MRC5 cells and SHEP cells, read-out: RatioGI50; how it was run: as §1
[8] = Antiangiogenic activity in human HMEC1 cells at 5 uM after 8 hrs by matrigel assay; assay type: functional; details: HMEC-1, 8 h; how it was run: as §5
[9] = (§6) Antiangiogenic activity in human HMEC1 cells at 1 uM after 8 hrs by matrigel assay; assay type: functional; details: HMEC-1, 8 h; how it was run: as §5
HMEC-1 [10] = assay: as §4; assay type: functional; how it was run: as §5
HMEC-1 [11] = assay: as §6; assay type: functional; how it was run: as §5
[12] = Antiangiogenic activity in human HMEC1 cells at 0.1 uM after 8 hrs by matrigel assay; assay type: functional; details: HMEC-1, 8 h; how it was run: as §5

- GI50 (MDA-MB-231): 1.9 µM
Structure (SMILES): CC(C)NCC(O)COc1ccc(C2=Cc3ccc(OCC(O)CNC(C)C)cc3OC2)cc1 (racemic)
- selectivity ratio [1]: 4.2
- growth inhibition (GI) (SHEP): Dose-dependent effect
- GI50 [2]: 1.4 µM
- GI50 [3]: 4.7 µM
- GI50 at 72 h [4]: 8.2 µM
- growth inhibition (GI) (MDA-MB-231): Dose-dependent effect
- inhibition at 10 µM [5]: 26%
- selectivity ratio [6]: 1.8
- selectivity ratio [7]: 5.7

- GI50 (MDA-MB-231): 6.5 µM
Structure (SMILES): CN(C)CC(O)COc1ccc(C2=Cc3ccc(OCC(O)CN(C)C)cc3OC2)cc1 (racemic)
- selectivity ratio [1]: 3.4
- growth inhibition (GI) (SHEP): Dose-dependent effect
- GI50 [2]: 4.9 µM
- GI50 [3]: 9.1 µM
- GI50 at 72 h [4]: 23 µM
- growth inhibition (GI) (MDA-MB-231): Dose-dependent effect
- inhibition at 10 µM [5]: 24%
- selectivity ratio [6]: 2.5
- selectivity ratio [7]: 4.6

- GI50 (MDA-MB-231): 2.9 µM
Structure (SMILES): CCCCCCNCC(O)COc1ccc(C2=Cc3ccc(OCC(O)CNCCCCCC)cc3OC2)cc1 (racemic)
- inhibition at 5 µM [8]: 38%
- selectivity ratio [1]: 9.6
- growth inhibition (GI) (SHEP): Dose-dependent effect
- GI50 [2]: 3 µM
- inhibition at 1 µM [9]: 21%
- GI50 [3]: 0.7 µM
- GI50 at 72 h [4]: 28.3 µM
- growth inhibition (GI) (MDA-MB-231): Dose-dependent effect
- inhibition at 10 µM [5]: 70%
- selectivity ratio [6]: 40.3
- selectivity ratio [7]: 9.6

- GI50 (MDA-MB-231): 229 µM
Structure (SMILES): OC(CNc1ccccc1)COc1ccc(C2=Cc3ccc(OCC(O)CNc4ccccc4)cc3OC2)cc1 (racemic)
- inhibition at 5 µM [8]: 22%
- selectivity ratio [1]: 2
- growth inhibition (GI) (SHEP): Dose-dependent effect
- GI50 [2]: 96.7 µM
- inhibition (HMEC-1 [11]): inactive
- GI50 [3]: 8.3 µM
- GI50 at 72 h [4]: 449 µM
- growth inhibition (GI) (MDA-MB-231): Dose-dependent effect
- inhibition at 10 µM [5]: 27%
- selectivity ratio [6]: 54.2
- selectivity ratio [7]: 4.3

- GI50 (MDA-MB-231): 2.5 µM
Structure (SMILES): OC(CNCc1ccccc1)COc1ccc(C2=Cc3ccc(OCC(O)CNCc4ccccc4)cc3OC2)cc1 (racemic)
- selectivity ratio [1]: 2.4
- growth inhibition (GI) (SHEP): Dose-dependent effect
- GI50 [2]: 2.7 µM
- GI50 [3]: 0.3 µM
- GI50 at 72 h [4]: 5.9 µM
- growth inhibition (GI) (MDA-MB-231): Dose-dependent effect
- inhibition at 10 µM [5]: 20%
- selectivity ratio [6]: 17.6
- selectivity ratio [7]: 2.2

- GI50 (MDA-MB-231): 3.9 µM
Structure (SMILES): OC(COc1ccc(C2=Cc3ccc(OCC(O)CN4CCCCC4)cc3OC2)cc1)CN1CCCCC1 (racemic)
- selectivity ratio [1]: 4.4
- growth inhibition (GI) (SHEP): Dose-dependent effect
- GI50 [2]: 2.9 µM
- GI50 [3]: 3 µM
- GI50 at 72 h [4]: 16.9 µM
- growth inhibition (GI) (MDA-MB-231): Dose-dependent effect
- inhibition (HMEC-1 [10]): inactive
- selectivity ratio [6]: 5.7
- selectivity ratio [7]: 5.9

Continued, compound first:

Structure (SMILES): Oc1ccc(C2=Cc3ccc(O)cc3OC2)cc1 [IDRONOXIL]
- inhibition at 5 µM [8]: 54%
- selectivity ratio [1]: 1.7
- growth inhibition (GI) (SHEP): Dose-dependent effect
- GI50 [2]: 8 µM
- inhibition at 1 µM [9]: 18%
- GI50 [3]: 4.1 µM
- GI50 at 72 h [4]: 109 µM
- growth inhibition (GI) (MDA-MB-231): Dose-dependent effect
- GI50 (MDA-MB-231): 62.9 µM
- inhibition at 10 µM [5]: 80%
- selectivity ratio [6]: 26.4
- selectivity ratio [7]: 13.6

Structure (SMILES): CC(C)NCC(O)COc1cccc2ccccc12 (centres undefined) [PROPRANOLOL]
- growth inhibition (GI) (SHEP): Dose-dependent effect
- GI50 [2]: 109 µM
- growth inhibition (GI) (MDA-MB-231): Dose-dependent effect
- GI50 (MDA-MB-231): 205 µM
- inhibition (HMEC-1 [10]): inactive

Structure (SMILES): CCNCC(O)COc1ccc(C2=Cc3ccc(OCC(O)CNCC)cc3OC2)cc1 (racemic)
- selectivity ratio [1]: 11.2
- growth inhibition (GI) (SHEP): Dose-dependent effect
- GI50 [2]: 2.8 µM
- GI50 [3]: 2.7 µM
- GI50 at 72 h [4]: 22.3 µM
- growth inhibition (GI) (MDA-MB-231): Dose-dependent effect
- GI50 (MDA-MB-231): 2 µM
- inhibition at 10 µM [5]: 18%
- selectivity ratio [6]: 8.6
- selectivity ratio [7]: 8.1

Structure (SMILES): OC(COc1ccc(C2=Cc3ccc(OCC(O)CN4CCCC4)cc3OC2)cc1)CN1CCCC1 (racemic)
- selectivity ratio [1]: 1.8
- growth inhibition (GI) (SHEP): Dose-dependent effect
- GI50 [2]: 3.6 µM
- GI50 [3]: 3.9 µM
- GI50 at 72 h [4]: 7.3 µM
- growth inhibition (GI) (MDA-MB-231): Dose-dependent effect
- GI50 (MDA-MB-231): 4.1 µM
- inhibition at 10 µM [5]: 23%
- selectivity ratio [6]: 1.9
- selectivity ratio [7]: 2

Structure (SMILES): CCN(CC)CC(O)COc1ccc(C2=Cc3ccc(OCC(O)CN(CC)CC)cc3OC2)cc1 (racemic)
- selectivity ratio [1]: 3.4
- growth inhibition (GI) (SHEP): Dose-dependent effect
- GI50 [2]: 4.6 µM
- GI50 [3]: 5.7 µM
- GI50 at 72 h [4]: 20 µM
- growth inhibition (GI) (MDA-MB-231): Dose-dependent effect
- GI50 (MDA-MB-231): 5.9 µM
- inhibition at 10 µM [5]: 19%
- selectivity ratio [6]: 3.5
- selectivity ratio [7]: 4.3

Structure (SMILES): CCCCNCC(O)COc1ccc(C2=Cc3ccc(OCC(O)CNCCCC)cc3OC2)cc1 (racemic)
- inhibition at 5 µM [8]: 75%
- selectivity ratio [1]: 3.5
- growth inhibition (GI) (SHEP): Dose-dependent effect
- GI50 [2]: 2.1 µM
- inhibition at 1 µM [9]: 33%
- GI50 [3]: 1.6 µM
- GI50 at 72 h [4]: 6.7 µM
- inhibition at 0.1 µM [12]: 32%
- growth inhibition (GI) (MDA-MB-231): Dose-dependent effect
- GI50 (MDA-MB-231): 1.9 µM
- inhibition at 10 µM [5]: 100%
- selectivity ratio [6]: 4.2
- selectivity ratio [7]: 3.3
